CFTR F508del cor: correctors of CFTR F508del function in bronchial epithelial cells | CFBE cells, YFP halide quenching; stimulated with forskolin plus potentiator P3; % fluorescence drop versus neutral controls | activity (quench increase), % at 7.58 µM | 350,000 compounds, 0.36% hits | AID 720511;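 active = mean added fluorescence quench of at least 8% versus neutral control, with both replicates also reaching 8%; inconclusive = only one of the mean or replicate conditions met; inactive = mean below 8% and not both replicates reaching 8%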;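 also: cells transiently co-express mutant CFTR-F508del with the halide-sensitive YFP; corrector assay measuring rescue of mutant channel to the surface after 24 h compound exposure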
S100A4 inh HTS: inhibitors of human S100A4 binding to myosin IIA peptide; inhibition, % at 10.7 µM; AID 652163; P26447; 360,000 compounds, 0.14% hits; S100A4/TAMRA-MyoIIA peptide fluorescence polarization;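 active = mean inhibition of at least 70% across replicates, with every replicate also reaching that level; inconclusive = mean inhibition reaches 70% but some replicates fall short; inactive = mean inhibition below 70%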
Target sequence (P26447 whole entry, looked up): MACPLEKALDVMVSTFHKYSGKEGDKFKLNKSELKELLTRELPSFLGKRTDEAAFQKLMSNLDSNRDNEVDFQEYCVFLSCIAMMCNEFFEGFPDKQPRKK
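Material: S100A4 monomer protein | Medium: HEPES pH 7.2 with CaCl2, KCl, NaCl, DTT, Triton | Reagent: Labelled myosin peptide probe, 5 nM | Doses: One dose per compound | Times: 5 min incubation before reading | Benchmarks: Neutral control DMSO, positive control TFP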
E-selectin induc: induces E-selectin expression in human endothelial cells; 260,000 compounds, 0.37% hits; activation, % at 7.58 µM; HUVEC E-selectin immunofluorescence imaging; normalized: neutral wells 0, TNF-alpha wells 100;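 active = mean E-selectin-positive cell signal at least 10% of the positive control, reached in at least 60% of replicates, without over 20% cell loss; inconclusive = no rule given, readout overlaps actives, possibly toxicity-flagged; inactive = the rest, including those meeting only one limit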
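Test system: HUVEC; input: 3,000 HUVEC/well; measured by: immunofluorescence imaging; read-out: % PE-positive cells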
FGF22 binding: binders of recombinant human FGF22 by thermal shift; SYPRO orange fluorescence; percent of sucrose octasulfate shift, DMSO zero; activity (Tm shift, normalised), % at 9.99 µM; Q9HCT0; AID 651658; 340,000 compounds, 1.5% hits;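 active = mean Tm shift, scaled 0 neutral to 100 positive control, at about 1.3% or above, every replicate too, limit read from the data; inconclusive = no clear call, values can overlap the other calls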
Target sequence (Q9HCT0 whole entry, looked up): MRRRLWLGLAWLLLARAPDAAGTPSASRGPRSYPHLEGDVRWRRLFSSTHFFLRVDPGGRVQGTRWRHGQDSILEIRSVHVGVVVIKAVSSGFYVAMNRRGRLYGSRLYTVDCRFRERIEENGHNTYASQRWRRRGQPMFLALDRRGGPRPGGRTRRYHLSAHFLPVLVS
HIV Env fusion: inhibitors of HIV Env-mediated cell fusion; HeLa-JRFL Env/CEM21 cell fusion, luciferase; inhibition, % at 12.3 µM; 360,000 compounds, 1.1% hits; AID 651610;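 active = mean replicate inhibition score of at least 50 and every replicate individually at or above 50; inconclusive = only one of the two criteria met; inactive = mean below 50 and not all replicates reaching 50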;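 also: 0% = plate neutral controls and 100% = maraviroc near 300 nM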
Starred values were filed as active, the others as inactive; ? = inconclusive; / = not tested or not shown; [ ] = another dose, or the depositor's remark. In the library only some 2.7% were active in any assay of this set; here they are far more common.

SMILES	CFTR F508del cor	S100A4 inh HTS	E-selectin induc	FGF22 binding	HIV Env fusion
C[C@@H]1CCCCO[C@@H](CN(C)S(=O)(=O)c2cccs2)[C@@H](C)CN([C@H](C)CO)C(=O)c2cc(NC(=O)Nc3cccc4ccccc34)ccc2O1	1	/	0	0	24[16.7 µM]
COc1ccc(N(C)S(=O)(=O)c2cccc(C(=O)NC3CCCC3)c2)cc1	4	-2	/	0	15
CCOc1ccccc1N1CCN(C(=O)CC(C)(C)C)CC1	-3	8	4	0	11
Cc1ccc(NC(=O)C2CCC(CNc3c(N4CCC(C)CC4)c(=O)c3=O)CC2)cc1F (stereo not given)	4	-3	5	/	59*
Cc1noc(C)c1NC(=O)N(C)C[C@@H]1Oc2ccc(NC(=O)c3ccncc3)cc2C(=O)N([C@@H](C)CO)C[C@@H]1C	1	16	-5	0	/
C/C=C/c1ccc2c(c1)O[C@@H](CN(C)C(=O)COC)[C@@H](C)CN([C@H](C)CO)S2(=O)=O	0	-2	0	0	5[16.7 µM]
N#CN=CN1CC=C(c2ccc(Cl)cc2)CC1	1	-12	0	0	63*
Cc1ccc(-c2ccc3c(c2)O[C@H](CN(C)C)[C@H](C)CN([C@H](C)CO)S3(=O)=O)cc1	/	0	0	0	11[16.7 µM]
O=C(COC(=O)c1ccc[nH]c1=O)Nc1ccc(N2CCCCC2)cc1	1	-3	/	0	62*
C[C@@H]1CN([C@H](C)CO)C(=O)c2cc(C#CC3CC3)cnc2O[C@@H]1CN(C)S(C)(=O)=O	2	117*	0	0	15[16.7 µM]
Cc1cc2nnc(SCC(=O)NCc3ccco3)n2c2ccccc12	9.8*	1	0	0	-63
Cc1n[nH]c(=O)nc1N/N=C/c1ccco1	0	0	/	44*	6
Cc1cc(C(=O)NC2CCCc3c2cnn3-c2ccc(C(C)(C)C)cc2)nn1C (stereo not given)	3	-3	-1	0	82*
CN1CCN(C(=O)C[C@H]2CC[C@@H]3[C@H](COC[C@@H](O)CN3CC3CC3)O2)CC1	0	1	0	0	/
COc1ccccc1C(=O)N1C[C@H]2[C@@H](c3ccccc31)[C@@H](CO)N2C(=O)Cc1cccnc1	2	5	0	0	/
Cc1nc(Nc2nc3ccccc3o2)nc(C)c1C	0	4	/	44*	-5
C[C@@H]1CN([C@@H](C)CO)C(=O)c2cccc(NC(=O)c3ccc(-c4nccs4)cc3)c2O[C@@H]1CN(C)C(=O)Nc1ccc(C(F)(F)F)cc1	6	-9	0	1.4*	/
CCOC(=O)N1CCC(n2c(SCC(=O)N3CCCC3)nc3ccccc3c2=O)CC1	/	/	/	/	1
C[C@H]1CCCCO[C@H](CN(C)Cc2ccc(Cl)c(Cl)c2)[C@@H](C)CN([C@@H](C)CO)C(=O)c2cc(NS(=O)(=O)c3ccc(F)cc3)ccc2O1	5	0	0	0	/
CCN(CC)CCN(CC(=O)N(C1CCCCC1)C1CCCCC1)C(=O)c1cccnc1	-4	9	0	44*	-1
CC=Cc1ccc2n(c1=O)C[C@H]1[C@H](CO)[C@@H](C(=O)N3CCCCC3)N(Cc3ccccc3OC)[C@@H]21 (mixture of isomers)	-1	5	0	0	/
CC(C)(C)c1ccc(S(=O)(=O)NC(=O)C2(C)CCN2C(=O)Cc2cccc3ccccc23)cc1 (stereo not given)	0	2	1	6.1*	30
COc1ccccc1NC(=O)N(C)C[C@@H]1OCc2ccccc2-c2c(n(C)c3ccccc23)C(=O)N([C@H](C)CO)C[C@@H]1C	0	-4	3	0	67*
O=C(NC1CCCCCCC1)C1CCN(c2nc3ccccc3o2)CC1	/	/	/	/	75*
CC(=O)Nc1cccc(C(=O)/C=C/c2ccc(/C=C/C(=O)c3cccc(NC(C)=O)c3)cc2)c1	-10	5	/	43*	/
SMILES	CFTR F508del cor	S100A4 inh HTS	E-selectin induc	FGF22 binding	HIV Env fusion
Cc1ccc(S(=O)(=O)N2CCN(S(=O)(=O)c3ccc(C)cc3)C2c2ccccc2)cc1	/	/	/	/	105*
CC(C)NC(=O)Nc1ccc2c(c1)CC(=O)N([C@H](C)CO)C[C@@H](C)[C@H](CN(C)Cc1ccc(-c3ccccc3)cc1)O2	2	-7	/	0	4[16.7 µM]
CC(C)C[C@H](NC(=O)c1nc[nH]c1C(=O)N1CCN(C(=O)OC(C)(C)C)CC1)C(=O)OC(C)(C)C	12*	3	0	0	-9
CO[C@@H](CN(C)C(=O)c1ccccc1F)[C@H](C)CN([C@@H](C)CO)S(=O)(=O)c1ccc(Cl)cc1	1	-1	0	0	/
C/C=C/c1ccc2c(c1)O[C@H](CN(C)C(=O)c1ccccc1F)[C@@H](C)CN([C@H](C)CO)S2(=O)=O	0	-1	0	0	4[16.7 µM]
C=CC[C@@H](CC(=O)N[C@H](CO)Cc1ccccc1)C(=O)N[C@@H](C)COC(=O)[C@@H](CC=C)Cc1ccc(F)cc1	-1	4	0	0	-4
COc1ccc(S(=O)(=O)Nc2ccc3c(c2)C(=O)N([C@@H](C)CO)C[C@@H](C)[C@H](CN(C)Cc2ccc(Oc4ccccc4)cc2)O3)cc1	10*	1	0	-1	15[16.7 µM]
CCOC(=O)N(C)C[C@H]1OCc2cn(nn2)CCCC(=O)N([C@H](C)CO)C[C@H]1C	-2	-7	0	0	3[16.7 µM]
Cc1noc(C)c1NC(=O)NCC[C@H]1CC[C@H](NC(=O)Cc2cccnc2)[C@H](CO)O1	1	13	0	0	-5[16.7 µM]
O=C(Nc1ccc2c(c1)OCO2)N[C@@H]1CC[C@H](CCNC(=O)C2CCCCC2)O[C@@H]1CO	-1	-3	-1	0	-3[16.7 µM]
CCCCCCC12Cc3cc(OC)c(OC)cc3C(O1)C1=C(O2)C(C)(C)CCC1=O (stereo not given)	0	-8	0	43*	?
CC[C@@]12C(=O)N(c3ccc(OC)cc3)C(=O)N1[C@H](c1ccc(Cl)cc1)[C@@H]1C(=O)N(C3CCCCC3)C(=O)[C@@H]12	0	-4	0	0	87*
C[C@@H]1CN([C@H](C)CO)C(=O)c2cccc(NC(=O)Nc3ccc(F)cc3)c2O[C@H]1CN(C)C(=O)Nc1ccccc1	-1	1	0	0	-11[16.7 µM]
CC(C)[C@H](NC(=O)c1ccccc1)C(=O)OCC(=O)/C=C1/N(C)c2ccccc2C1(C)C	8	-2	/	44*	9
CC(=O)N1CCCN(Cc2nc(C3(c4ccc(C)cc4)CCCC3)no2)CC1	3	2	/	0	-3

Source: PubChem (Broad Institute)
